Test results published in ChEMBL document CHEMBL1150273, “Aza-peptidyl Michael acceptors. A new class of potent and selective inhibitors of asparaginyl endopeptidases (legumains) from evolutionarily diverse pathogens” (J Med Chem, 2008).
Active and inactive are the calls of the source. The calls are words filed in the database; no cut-off is given here.

Tests used:
[1] = (§1) Inhibition of Schistosoma mansoni AE expressed in Pichia pastoris after 20 mins
In short: (§2)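 Recombinant AE zymogens expressed in Pichia pastoris; SmAE and TvAE1 autoactivated in 0.5 M sodium acetate, 4 mM DTT, pH 4.5, 37 °C, 3 h to overnight; IrAE used without activation. Buffer 0.1 M citrate phosphate, 4 mM DTT, pH 6.8 (SmAE, TvAE1) or pH 5.5 (IrAE). Inhibitor 2.0–0.0002 µM final, 20 min preincubation at room temperature; 10 µM final Cbz-Ala-Ala-Asn-AMC, 20 min; IC50 from RFU/min vs concentration.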

[2] = test system: Schistosoma mansoni; experiment: Inhibition of Schistosoma mansoni AE assessed as ratio of pseudo-first-order inhibition rate constant to inhibitor concentration
In short: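 Autoactivated recombinant SmAE added to six inhibitor concentrations (0–1 µM final) in 0.1 M citrate phosphate, 2 mM DTT, pH 6.8 with 20 µM Cbz-Ala-Ala-Asn-AMC; progress followed every 2 s for 30 min at 25 °C (ex 355, em 460 nm); kobs/[I] by nonlinear regression, corrected for substrate by factor 1.33.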

[3] = species: Sus scrofa; experiment: Inhibition of pig AE assessed as ratio of pseudo-first-order inhibition rate constant to inhibitor concentration
In short: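 Pig AE in 39.5 mM citric acid, 121 mM Na2HPO4, 1 mM EDTA, 0.1% CHAPS, 0.015% Brij, 1 mM DTT.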

[4] = biological target: T1, Calpain-1 catalytic subunit (Homo sapiens) (UniProt P07384); experiment: Inhibition of calpain 1 assessed as ratio of pseudo-first-order inhibition rate constant to inhibitor concentration
T1 sequence (whole entry): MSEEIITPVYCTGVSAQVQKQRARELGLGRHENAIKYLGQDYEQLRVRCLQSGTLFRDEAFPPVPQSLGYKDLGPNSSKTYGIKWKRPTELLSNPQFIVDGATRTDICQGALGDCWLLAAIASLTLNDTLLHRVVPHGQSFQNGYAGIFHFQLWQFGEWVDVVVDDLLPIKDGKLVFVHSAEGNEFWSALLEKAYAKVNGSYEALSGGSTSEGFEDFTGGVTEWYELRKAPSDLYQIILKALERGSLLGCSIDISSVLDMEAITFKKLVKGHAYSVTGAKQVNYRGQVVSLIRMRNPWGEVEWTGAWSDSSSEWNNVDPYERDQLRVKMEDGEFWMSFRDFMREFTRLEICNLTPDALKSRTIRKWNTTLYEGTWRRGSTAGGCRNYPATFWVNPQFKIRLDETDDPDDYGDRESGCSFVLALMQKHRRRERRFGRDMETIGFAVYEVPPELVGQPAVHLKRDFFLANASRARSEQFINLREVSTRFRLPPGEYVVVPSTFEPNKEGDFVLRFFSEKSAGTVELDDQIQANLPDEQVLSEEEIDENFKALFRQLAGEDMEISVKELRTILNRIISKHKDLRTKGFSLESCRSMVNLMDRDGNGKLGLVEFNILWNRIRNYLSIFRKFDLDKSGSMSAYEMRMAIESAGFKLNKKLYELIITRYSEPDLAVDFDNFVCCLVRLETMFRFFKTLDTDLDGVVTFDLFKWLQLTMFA

[5] = biological target: Lys-gingipain HG66 (Porphyromonas gingivalis) (UniProt P72197); experiment: Inhibition of Porphyromonas gingivalis gingipain K assessed as ratio of pseudo-first-order inhibition rate constant to inhibitor concentration
In short: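 Gingipain K diluted to 4.61 nM in 0.2 M Tris-HCl, 0.1 M NaCl, 5 mM CaCl2, 2 mM DTT, pH 8.0 and incubated with inhibitor (DMSO) at room temperature; aliquots taken at intervals into buffer with Suc-Ala-Phe-Lys-AMC; fluorescence at 465 nm; pseudo-first-order kinetics.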

[6] = biological target: T2, Caspase-3 (Homo sapiens) (UniProt P42574); experiment: Inhibition of caspase 3 assessed as ratio of pseudo-first-order inhibition rate constant to inhibitor concentration
T2 sequence (whole entry): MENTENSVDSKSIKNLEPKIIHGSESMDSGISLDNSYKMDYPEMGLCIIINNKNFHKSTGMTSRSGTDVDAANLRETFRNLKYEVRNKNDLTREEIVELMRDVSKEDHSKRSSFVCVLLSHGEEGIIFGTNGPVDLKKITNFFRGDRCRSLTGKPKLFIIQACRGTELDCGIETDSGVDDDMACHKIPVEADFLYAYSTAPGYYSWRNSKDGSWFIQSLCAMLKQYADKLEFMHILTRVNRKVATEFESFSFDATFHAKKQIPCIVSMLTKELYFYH
In short: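 Caspase-3 (1 nM final) preactivated 10 min at 37 °C in 40 mM Pipes, 200 mM NaCl, 0.2% CHAPS, 20% sucrose mixed 1:1 with 20 mM DTT, pH 7.2; enzyme added to inhibitor plus Ac-Asp-Glu-Val-Asp-AMC; progress curves 20 min at 37 °C (ex 360, em 465 nm); duplicates; rates corrected for substrate (KM 9.7 µM).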

[7] = biological target: T3, Clostripain (Clostridium histolyticum) (UniProt P09870); experiment: Inhibition of sClostridium histolyticum clostripain assessed as ratio of pseudo-first-order inhibition rate constant to inhibitor concentration; conditions: Hathewaya histolytica
T3 sequence (whole entry): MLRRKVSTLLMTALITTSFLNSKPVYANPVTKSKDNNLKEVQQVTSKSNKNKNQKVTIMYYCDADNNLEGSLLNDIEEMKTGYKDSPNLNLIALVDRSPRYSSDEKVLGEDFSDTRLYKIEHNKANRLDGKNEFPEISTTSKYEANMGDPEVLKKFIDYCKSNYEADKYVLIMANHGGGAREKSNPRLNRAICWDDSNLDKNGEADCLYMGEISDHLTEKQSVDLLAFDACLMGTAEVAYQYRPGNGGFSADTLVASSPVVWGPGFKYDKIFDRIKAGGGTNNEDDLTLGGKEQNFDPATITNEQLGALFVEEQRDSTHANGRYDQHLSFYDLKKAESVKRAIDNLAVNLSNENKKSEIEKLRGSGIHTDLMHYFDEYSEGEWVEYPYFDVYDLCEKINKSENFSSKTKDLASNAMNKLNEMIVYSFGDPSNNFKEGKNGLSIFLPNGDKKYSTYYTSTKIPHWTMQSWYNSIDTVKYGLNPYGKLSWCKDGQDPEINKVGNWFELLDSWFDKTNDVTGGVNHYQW
In short: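 Clostripain activated in 8 mM DTT, then incubated with inhibitor (DMSO) in 20 mM Tris-HCl, 10 mM CaCl2, 0.005% Brij 35, 2 mM DTT, pH 7.6; aliquots taken at intervals into buffer with Cbz-Phe-Arg-AMC; fluorescence at 465 nm; pseudo-first-order kinetics.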

[8] = Inhibition of Ixodes ricinus AE expressed in Pichia pastoris after 20 mins; in short: as §2
[9] = biological target: T4, Papain (Carica papaya) (UniProt P00784); experiment: Inhibition of papain assessed as ratio of pseudo-first-order inhibition rate constant to inhibitor concentration
T4 sequence (whole entry): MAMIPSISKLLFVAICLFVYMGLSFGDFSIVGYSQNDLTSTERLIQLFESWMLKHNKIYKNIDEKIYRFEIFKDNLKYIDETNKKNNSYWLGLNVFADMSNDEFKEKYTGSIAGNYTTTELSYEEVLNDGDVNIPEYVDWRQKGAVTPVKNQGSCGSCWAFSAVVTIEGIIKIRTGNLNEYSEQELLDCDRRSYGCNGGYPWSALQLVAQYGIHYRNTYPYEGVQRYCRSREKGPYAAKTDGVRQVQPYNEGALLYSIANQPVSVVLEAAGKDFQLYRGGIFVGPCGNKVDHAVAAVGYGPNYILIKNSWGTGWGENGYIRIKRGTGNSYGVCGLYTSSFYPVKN
In short: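 Papain, about 0.29 mg/mL, incubated with inhibitor in 50 mM Hepes, 2.5 mM DTT, 2.5 mM EDTA, pH 7.5; aliquots taken over time into 53.7 µM Cbz-Phe-Arg-pNA; p-nitroanilide release read at 405 nm at room temperature; pseudo-first-order inactivation kinetics.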

[10] = biological target: Caspase-8 (Homo sapiens) (UniProt Q14790); experiment: Inhibition of caspase 8 assessed as ratio of pseudo-first-order inhibition rate constant to inhibitor concentration
In short: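 Caspase-8 at 50 nM final, assayed in the same Pipes/NaCl/CHAPS/sucrose/DTT buffer, pH 7.2, 37 °C with Ac-Asp-Glu-Val-Asp-AMC by the progress curve method; inhibitor stocks 5 × 10^-3 to 2.42 × 10^-6 M in DMSO; rates corrected for substrate using KM 6.79 µM.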

[11] = biological target: Cathepsin B (Homo sapiens) (UniProt P07858); experiment: Inhibition of cathepsin B assessed as ratio of pseudo-first-order inhibition rate constant to inhibitor concentration
[12] = Inhibition of Trichomonas vaginalis G3 AE1 expressed in Pichia pastoris after 20 mins; in short: as §2
[13] = biological target: T5, Caspase-6 (Homo sapiens) (UniProt P55212); experiment: Inhibition of caspase 6 assessed as ratio of pseudo-first-order inhibition rate constant to inhibitor concentration
T5 sequence (whole entry): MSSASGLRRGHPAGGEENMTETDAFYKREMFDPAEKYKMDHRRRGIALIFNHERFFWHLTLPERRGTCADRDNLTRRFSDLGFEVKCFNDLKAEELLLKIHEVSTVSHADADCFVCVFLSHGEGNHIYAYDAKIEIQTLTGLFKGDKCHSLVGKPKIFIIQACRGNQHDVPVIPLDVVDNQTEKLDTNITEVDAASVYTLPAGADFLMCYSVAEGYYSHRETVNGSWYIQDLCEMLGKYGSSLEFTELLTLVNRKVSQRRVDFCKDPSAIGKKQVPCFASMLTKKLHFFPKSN
In short: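 Caspase-6 at 5 nM final, assayed in the same Pipes/NaCl/CHAPS/sucrose/DTT buffer, pH 7.2, 37 °C with Ac-Asp-Glu-Val-Asp-AMC by the progress curve method; inhibitor stocks 5 × 10^-3 to 2.42 × 10^-6 M in DMSO; rates corrected for substrate using KM 236.35 µM.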

[14] = test system: Schistosoma mansoni; experiment: as §1; in short: as §2
[15] = Stability assessed as half life in citrate phosphate buffer at pH 6.8 in presence of dithiothreitol; format: physicochemical; conditions: citrate phosphate buffer with dithiothreitol
[16] = biological target: T6, Legumain (Homo sapiens) (UniProt Q99538); experiment: Inhibition of human AE assessed as ratio of pseudo-first-order inhibition rate constant to inhibitor concentration
T6 sequence (whole entry): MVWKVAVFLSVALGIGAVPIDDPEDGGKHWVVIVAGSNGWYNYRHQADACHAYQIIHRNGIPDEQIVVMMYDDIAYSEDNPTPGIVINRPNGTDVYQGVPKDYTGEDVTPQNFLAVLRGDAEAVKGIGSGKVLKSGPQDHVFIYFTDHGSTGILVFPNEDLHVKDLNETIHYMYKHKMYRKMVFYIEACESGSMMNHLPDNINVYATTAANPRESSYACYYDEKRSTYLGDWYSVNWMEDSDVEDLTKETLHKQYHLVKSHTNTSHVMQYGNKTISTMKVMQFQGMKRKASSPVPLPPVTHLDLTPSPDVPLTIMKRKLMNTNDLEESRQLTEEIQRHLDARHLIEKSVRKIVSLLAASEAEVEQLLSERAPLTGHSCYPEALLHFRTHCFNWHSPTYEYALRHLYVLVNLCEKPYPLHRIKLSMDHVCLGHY
In short: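 Human AE; inhibitor and substrate incubated at 25 °C in 20 mM citric acid, 60 mM Na2HPO4, 1 mM EDTA, 0.1% CHAPS, pH 5.8 before enzyme addition.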

## CCOC(=O)[C@H]1O[C@@H]1C(=O)N(CC(N)=O)NC(=O)[C@H](C)NC(=O)[C@H](C)NC(=O)OCc1ccccc1
[1]
  IC50: 53 nM
[2]
  Ratio: 17400 M⁻¹ s⁻¹
[3]
  Ratio: 43000 M⁻¹ s⁻¹

## C[C@H](NC(=O)OCc1ccccc1)C(=O)N[C@@H](C)C(=O)NN(CC(N)=O)C(=O)/C=C/C(=O)N1CCc2ccccc21
[1]
  IC50: 70 nM
[4]
  Activity: inactive
[5]
  Ratio: 1 M⁻¹ s⁻¹
[6]
  Activity: inactive
[7]
  Activity: inactive
[8]
  IC50: 18 nM
[9]
  Activity: inactive
[10]
  Activity: inactive
[11]
  Activity: inactive
[12]
  IC50: 50 nM
[13]
  Activity: inactive

## C[C@H](NC(=O)OCc1ccccc1)C(=O)N[C@@H](C)C(=O)NN(CC(N)=O)C(=O)COC(=O)c1ccccc1
[3]
  Ratio: 13 M⁻¹ s⁻¹

## C[C@H](NC(=O)OCc1ccccc1)C(=O)N[C@@H](C)C(=O)NN(CC(N)=O)C(=O)CCl
[3]
  Ratio: 139000 M⁻¹ s⁻¹

## C/C=C/C=C/C(=O)N(CC(N)=O)NC(=O)[C@H](C)NC(=O)[C@H](C)NC(=O)OCc1ccccc1
[14]
  Activity: inactive
[12]
  IC50: 8000 nM

## C[C@H](NC(=O)OCc1ccccc1)C(=O)N[C@@H](C)C(=O)NN(CC(N)=O)C(=O)/C=C/C(=O)NCCc1ccccc1
[1]
  IC50: 600 nM
[4]
  Activity: inactive
[5]
  Activity: inactive
[6]
  Activity: inactive
[7]
  Activity: inactive
[8]
  IC50: 350 nM
[9]
  Ratio: 12 M⁻¹ s⁻¹
[10]
  Activity: inactive
[11]
  Activity: inactive
[12]
  IC50: 10 nM
[13]
  Activity: inactive

## C[C@H](NC(=O)OCc1ccccc1)C(=O)N[C@@H](C)C(=O)NN(CC(N)=O)C(=O)/C=C/C(=O)OCc1ccccc1
[8]
  IC50: < 1 nM
[12]
  IC50: 5 nM
[15]
  half-life: 2.5 min

## Cc1ccc(C)c(C(=O)OCC(=O)[C@H](CC(N)=O)NC(=O)OCc2ccccc2)c1
[16]
  Ratio: 109000 M⁻¹ s⁻¹

## C[C@H](NC(=O)OCc1ccccc1)C(=O)N[C@@H](C)C(=O)NN(CC(N)=O)C(=O)/C=C/C(=O)c1ccccc1
[14]
  Activity: inactive
[8]
  IC50: > 20000 nM
[12]
  IC50: ≥ 10000 nM

## CCN(CC)C(=O)/C=C/C(=O)N(CC(N)=O)NC(=O)[C@H](C)NC(=O)[C@H](C)NC(=O)OCc1ccccc1
[14]
  Activity: inactive
[2]
  Ratio: 17400 M⁻¹ s⁻¹
[8]
  IC50: 2700 nM
[12]
  IC50: 2000 nM

## C=CCOC(=O)/C=C/C(CC(N)=O)NC(=O)[C@H](C)NC(=O)[C@H](C)NC(=O)OCc1ccccc1 (stereo partly specified)
[3]
  Ratio: 776 M⁻¹ s⁻¹
